How the values were obtained:
[1] = Cardiotonic activity in guinea pig left atrial muscles assessed as minimum positive inotropic effective concentration causing myocardial contraction; assay type: functional, Cavia porcellus, Muscle tissue
How it was run: (§1)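 Guinea pig left atrial or right ventricular strips were perfused with Tyrode's solution, held at 1 g tension and paced at 2 Hz (2 ms, twice threshold). After about 60 min stabilisation, drug was added cumulatively. PIECmin was recorded as the lowest concentration that increased myocardial contraction.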

[2] = Cardiotonic activity in guinea pig right ventricular muscles assessed as minimum positive inotropic effective concentration causing myocardial contraction; assay type: functional, Cavia porcellus, Muscle tissue; how it was run: as §1
[3] = Cardiotonic activity in guinea pig left atrial muscles assessed as maximum positive inotropic effective concentration causing myocardial contraction relative to basal level; assay type: functional, Cavia porcellus, Muscle tissue
How it was run: (§2)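 Isolated left atrial or right ventricular strips from adult guinea pigs (300–500 g; pentobarbital 25 mg/kg i.p.; heart retrogradely perfused with Tyrode's, pH not stated). Tissue held at 1 g tension, paced at 2 Hz (2 ms pulses, twice threshold), stabilised about 60 min, then given cumulative drug additions. Maximal inotropic effect taken at the concentration just before arrhythmia onset.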

[4] = Cardiotonic activity in guinea pig right ventricular muscles assessed as maximum positive inotropic effective concentration causing myocardial contraction relative to basal level; assay type: functional, Cavia porcellus, Muscle tissue; how it was run: as §2
[5] = Safety index, ratio of arrhythmogenic concentration to minimum positive inotropic effective concentration causing myocardial contraction in guinea pig left atrial muscles; assay type: toxicity, tissue-based, Cavia porcellus, Muscle tissue; details: for selectivity ratio: isolated left atrial muscles
How it was run: (§3)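 Paced guinea pig left atrial or right ventricular strips (1 g tension, 2 Hz) received cumulative drug addition. The lowest concentration raising contraction (PIECmin) and the concentration inducing arrhythmia were both recorded. Safety index was calculated as the ratio of the arrhythmogenic concentration to PIECmin.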

[6] = Safety index, ratio of arrhythmogenic concentration to minimum positive inotropic effective concentration causing myocardial contraction in guinea pig right ventricular muscles; assay type: toxicity, tissue-based, Cavia porcellus, Muscle tissue; details: for selectivity ratio: isolated right ventricular muscles; how it was run: as §3
[7] = species on record: Cavia porcellus; assay: Inhibition of Na(+)/K(+)-ATPase in guinea pig atria by whole cell patch clamp method

C[C@@H]1O[C@H](O[C@H]2CC[C@@]3(C=O)[C@H](CC[C@@H]4[C@@H]3CC[C@]3(C)[C@@H](C5=CC(=O)OC5)CC[C@]43O)C2)[C@H](O)[C@H](O)[C@H]1O [MALAYOSIDE]
Activity [1]: 0.25 µM | Activity [2]: 0.25 µM | Activity [3]: 660% | Activity [4]: 464% | selectivity ratio [5]: 20 | selectivity ratio [6]: 24 | inhibition [7]: Dose-dependent effect

CO[C@H]1[C@@H](O[C@H]2CC[C@]3(C=O)[C@H]4CC[C@]5(C)[C@@H](C6=CC(=O)OC6)CC[C@]5(O)[C@@H]4CC[C@]3(O)C2)O[C@H](C)[C@@H](O)[C@H]1O (stereo in doubt; 20) [STROPHATHOJAVOSIDE]
Activity [1]: 0.5 µM | Activity [2]: 0.5 µM | Activity [3]: 225% | Activity [4]: 350% | Ratio [5]: 2.5 | Ratio [6]: 4

C[C@@H]1O[C@H](O[C@H]2CC[C@@H]3[C@H]4CC[C@]5(C)[C@@H](C6=CC(=O)OC6)CC[C@]5(O)[C@@H]4CC[C@]3(O)C2)[C@H](O)[C@H](O)[C@H]1O [ANTIAROSIDE I]
Activity [1]: 0.83 µM | Activity [2]: 0.67 µM | Activity [3]: 562% | Activity [4]: 1246% | selectivity ratio [5]: 6.7 | selectivity ratio [6]: 10.7
